Test results as given in PMC5615838 (Toxicology Reports, 2016).

Columns and labels:
[1] = tested on: S. typhimurium strains TA98, TA100, TA1535, TA1537 and E. coli strain WP2 uvrA; assay: bacterial reverse mutation test; assay type: cell-based, Salmonella typhimurium, Escherichia coli; conditions: 50–5000 μg/plate, plate incorporation and pre-incubation, ±S9
[2] = target: human bitter receptor hTAS2R8; conditions: antagonist; cited from earlier work
bone marrow PCEs = assay: in vivo micronucleus assay; design: species or system mouse; conditions: 500, 1000, 2000 mg/kg bw/day (oral), 2 days, male CD-1 mice
[3] = pharmacokinetics and oral bioavailability of S6821; assay type: in vivo, rat
[4] = JECFA SPET dietary exposure estimate; design: species or system human; conditions: 28- and 90-day toxicology studies
hERG = hERG (Homo sapiens, UniProt Q12809); assay: hERG electrophysiology; assay type: cell-based
Sequence of hERG (Q12809 whole entry): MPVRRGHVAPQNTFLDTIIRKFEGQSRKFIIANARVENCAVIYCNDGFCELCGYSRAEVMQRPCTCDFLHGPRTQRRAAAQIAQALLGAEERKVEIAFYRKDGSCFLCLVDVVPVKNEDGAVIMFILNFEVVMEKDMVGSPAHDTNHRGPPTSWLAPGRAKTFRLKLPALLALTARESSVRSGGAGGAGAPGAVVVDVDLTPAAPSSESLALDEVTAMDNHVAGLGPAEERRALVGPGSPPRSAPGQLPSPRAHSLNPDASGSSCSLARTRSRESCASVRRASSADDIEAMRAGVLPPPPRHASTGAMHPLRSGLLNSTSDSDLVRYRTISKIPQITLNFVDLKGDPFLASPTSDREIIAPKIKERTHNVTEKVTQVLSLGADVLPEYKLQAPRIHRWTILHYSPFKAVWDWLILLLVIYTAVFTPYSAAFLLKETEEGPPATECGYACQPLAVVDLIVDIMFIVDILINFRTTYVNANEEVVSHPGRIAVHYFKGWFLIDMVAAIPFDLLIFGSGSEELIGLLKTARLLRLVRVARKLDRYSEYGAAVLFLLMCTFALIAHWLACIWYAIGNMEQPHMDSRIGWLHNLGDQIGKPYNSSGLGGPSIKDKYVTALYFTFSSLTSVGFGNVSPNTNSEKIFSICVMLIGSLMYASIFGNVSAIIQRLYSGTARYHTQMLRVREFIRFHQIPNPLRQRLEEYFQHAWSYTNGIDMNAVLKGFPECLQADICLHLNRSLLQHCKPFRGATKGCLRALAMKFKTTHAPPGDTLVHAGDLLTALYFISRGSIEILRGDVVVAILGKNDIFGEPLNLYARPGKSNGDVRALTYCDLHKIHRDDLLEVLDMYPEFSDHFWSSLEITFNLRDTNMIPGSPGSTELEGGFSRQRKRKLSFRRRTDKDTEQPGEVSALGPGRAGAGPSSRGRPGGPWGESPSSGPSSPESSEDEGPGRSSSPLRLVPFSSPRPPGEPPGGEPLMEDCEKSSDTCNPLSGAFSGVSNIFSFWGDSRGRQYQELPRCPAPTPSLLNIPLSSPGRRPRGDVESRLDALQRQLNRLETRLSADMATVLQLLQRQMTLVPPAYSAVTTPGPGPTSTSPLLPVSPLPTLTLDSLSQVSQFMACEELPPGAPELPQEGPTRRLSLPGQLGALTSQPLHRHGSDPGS

[5] = tested on: human peripheral blood lymphocytes; assay: in vitro chromosome aberration test; conditions: 200–1300 μg/mL, 3 or 21 hr exposure, ±S9
[6] = dose range-finding developmental toxicity study; assay type: in vivo, rat; conditions: 125, 250, 500, 1000 mg/kg bw/day oral gavage, gestation days 6-20
CYP2C19 = CYP2C19 (Homo sapiens, UniProt P33261); assay: CYP inhibition, LC–MS/MS assay in human liver microsomes; assay type: in vitro ADME; conditions: pooled human liver microsomes, probe S-mephenytoin
Sequence of CYP2C19 (P33261 whole entry): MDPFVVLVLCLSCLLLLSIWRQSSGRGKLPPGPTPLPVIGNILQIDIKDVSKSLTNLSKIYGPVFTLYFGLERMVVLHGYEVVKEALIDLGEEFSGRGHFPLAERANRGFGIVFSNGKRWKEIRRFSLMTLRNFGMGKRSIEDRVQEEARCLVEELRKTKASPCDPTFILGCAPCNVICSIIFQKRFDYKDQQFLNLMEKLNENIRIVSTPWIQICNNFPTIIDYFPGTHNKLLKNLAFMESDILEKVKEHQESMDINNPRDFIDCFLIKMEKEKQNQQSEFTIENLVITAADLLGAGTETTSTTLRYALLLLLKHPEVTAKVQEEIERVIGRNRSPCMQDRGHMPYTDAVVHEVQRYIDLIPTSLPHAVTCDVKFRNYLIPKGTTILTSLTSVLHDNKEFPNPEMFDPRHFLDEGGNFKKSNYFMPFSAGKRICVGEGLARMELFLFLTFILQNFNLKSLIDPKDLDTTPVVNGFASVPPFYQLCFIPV
Method in brief: (§1)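 Follow-up CYP panel in pooled human liver microsomes with CYP-specific probe substrates; CYP-specific metabolites quantified by LC-MS/MS. Test compound at 10 μM. Percent inhibition reported.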

[7] = definitive developmental toxicity study; assay type: in vivo, rat
[8] = 28-day dose-range finding toxicity study, diet; assay type: in vivo, rat; conditions: 28 days
Method in brief: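 Crl:CD(SD) rats, 5/sex/group, fed test compound in the diet at 10, 30 or 100 mg/kg bw/day for 28 days, with a vehicle-diet control group of 5/sex. Assessed survival, clinical signs, body weight, food consumption, hematology, clinical chemistry, organ weights and gross pathology. Livers examined microscopically in the 0 and 100 mg/kg bw/day groups.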

CYP1A2 = target: T1, CYP1A2 (Homo sapiens, UniProt P05177); assay: CYP inhibition, LC–MS/MS assay in human liver microsomes; assay type: in vitro ADME; conditions: pooled human liver microsomes, probe phenacetin
T1 sequence (P05177 1-516): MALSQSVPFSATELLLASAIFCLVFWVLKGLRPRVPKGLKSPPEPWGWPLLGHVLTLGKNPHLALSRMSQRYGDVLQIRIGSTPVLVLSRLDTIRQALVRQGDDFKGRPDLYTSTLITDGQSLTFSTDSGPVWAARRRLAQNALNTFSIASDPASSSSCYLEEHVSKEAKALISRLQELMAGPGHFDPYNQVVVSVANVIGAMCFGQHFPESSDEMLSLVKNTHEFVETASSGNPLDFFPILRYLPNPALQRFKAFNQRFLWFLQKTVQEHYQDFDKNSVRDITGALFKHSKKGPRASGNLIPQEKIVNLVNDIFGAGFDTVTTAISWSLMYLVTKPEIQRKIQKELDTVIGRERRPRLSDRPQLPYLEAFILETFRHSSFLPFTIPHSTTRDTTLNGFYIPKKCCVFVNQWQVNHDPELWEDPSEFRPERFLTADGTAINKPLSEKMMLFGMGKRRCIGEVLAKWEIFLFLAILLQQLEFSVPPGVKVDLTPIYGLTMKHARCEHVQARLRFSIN
Method in brief: as §1

[9] = male, Sprague-Dawley, rat, plasma, iv, 1 mg/kg
[10] = male, Sprague-Dawley, rat, plasma, po, 10 mg/kg
[11] = male, Sprague-Dawley, rat, plasma, po, 30 mg/kg
[12] = male, Sprague-Dawley, rat, plasma, po, 100 mg/kg

SMILES: Cc1noc(C)c1Cn1cc(N2C(=O)CN(Cc3cccc(O)c3)C2=O)cn1 [S6821, 3-(1-((3,5-dimethylisoxazol-4-yl)methyl)-1H-pyrazol-4-yl)-1-(3-hydroxybenzyl)imidazolidine-2,4-dione]
- Reverse mutation (in vitro), Result [1]: Negative
- IC50 [2]: 35 nM
- Micronucleus formation (in vivo), Result (bone marrow PCEs): Negative
- AUC0-last/dose ([3]; iv 1.0 mg/kg bw S6821): 161 ng·h/mL/mg/kg
- Vss, times the total body water volume in the rat ([3]; iv, body water 668 mL/kg): 0.84 times
- CL as % of hepatic blood flow in the rat ([3]; iv, hepatic blood flow 55.2 mL/min/kg): 190%
- AUC(0-t) [3, 9]: 161 ng·h/mL
- Cmax [3, 9]: 619 ng/mL
- Tmax [3, 9]: 4.8 min
- Vd [3, 9]: 0.563 L/kg
- clearance [3, 9]: 105 mL/min/kg
- half-life [3, 9]: 6 min
- AUC(0-t) [3, 10]: 28 ng·h/mL
- Cmax [3, 10]: 12.3 ng/mL
- Tmax [3, 10]: 30 min
- bioavailability [3, 10]: 1.74%
- half-life [3, 10]: 120 min
- AUC(0-t) [3, 11]: 201 ng·h/mL
- Cmax [3, 11]: 38.5 ng/mL
- Tmax [3, 11]: 30 min
- bioavailability [3, 11]: 4.16%
- half-life [3, 11]: 426 min
- AUC(0-t) [3, 12]: 410 ng·h/mL
- Cmax [3, 12]: 68.1 ng/mL
- Tmax [3, 12]: 30 min
- bioavailability [3, 12]: 2.55%
- half-life [3, 12]: 258 min
- AUC0-last/dose ([3]; oral gavage 10 mg/kg bw S6821): 2.80 ng·h/mL/mg/kg
- AUC0-last/dose ([3]; oral gavage 30 mg/kg bw S6821): 6.70 ng·h/mL/mg/kg
- AUC0-last/dose ([3]; oral gavage 100 mg/kg bw S6821): 4.10 ng·h/mL/mg/kg
- NOAEL of 100 mg/kg bw/day as multiple of estimated dietary exposure [4]: 1500 times
- inhibition at 10 µM (hERG): < 10%
- Chromosome aberration (in vitro), Result [5]: Negative
- Findings [6]: No maternal toxicity or effect on intrauterine growth up to 1000 mg/kg bw/day
- inhibition at 10 µM (CYP2C19): 8%
- Malformations, fetuses (litters) ([7]; 125 mg/kg bw/day, of 347(25) evaluated): 3(2)
- Malformations, fetuses (litters) ([7]; 500 mg/kg bw/day, of 364(25) evaluated): 2(2)
- Malformations, fetuses (litters) ([7]; 1000 mg/kg bw/day, of 327(22) evaluated): 4(3)
- Corpora Lutea ([7]; Mean, 125 mg/kg bw/day): 15.4
- Dead Fetuses ([7]; Mean, 125 mg/kg bw/day): 0.0
- Fetal Wt. ([7]; Mean, 125 mg/kg bw/day): 5.7 g
- Fetuses, Sex F ([7]; Mean, 125 mg/kg bw/day): 6.8
- Fetuses, Sex M ([7]; Mean, 125 mg/kg bw/day): 7.1
- Implant. Sites ([7]; Mean, 125 mg/kg bw/day): 14.6
- Post- Implant. Loss ([7]; Mean, 125 mg/kg bw/day): 0.7
- Pre- Implant. Loss ([7]; Mean, 125 mg/kg bw/day): 0.8
- Resorptions Early ([7]; Mean, 125 mg/kg bw/day): 0.7
- Resorptions Late ([7]; Mean, 125 mg/kg bw/day): 0.0
- Corpora Lutea ([7]; Mean, 500 mg/kg bw/day): 16.6
- Dead Fetuses ([7]; Mean, 500 mg/kg bw/day): 0.0
- Fetal Wt. ([7]; Mean, 500 mg/kg bw/day): 5.6 g
- Fetuses, Sex F ([7]; Mean, 500 mg/kg bw/day): 7.4
- Fetuses, Sex M ([7]; Mean, 500 mg/kg bw/day): 7.2
- Implant. Sites ([7]; Mean, 500 mg/kg bw/day): 15.4
- Post- Implant. Loss ([7]; Mean, 500 mg/kg bw/day): 0.8
- Pre- Implant. Loss ([7]; Mean, 500 mg/kg bw/day): 1.2
- Resorptions Early ([7]; Mean, 500 mg/kg bw/day): 0.8
- Resorptions Late ([7]; Mean, 500 mg/kg bw/day): 0.0
- Corpora Lutea ([7]; Mean, 1000 mg/kg bw/day): 16.9
- Dead Fetuses ([7]; Mean, 1000 mg/kg bw/day): 0.0
- Fetal Wt. ([7]; Mean, 1000 mg/kg bw/day): 5.6 g
- Fetuses, Sex F ([7]; Mean, 1000 mg/kg bw/day): 7.4
- Fetuses, Sex M ([7]; Mean, 1000 mg/kg bw/day): 7.5
- Implant. Sites ([7]; Mean, 1000 mg/kg bw/day): 15.8
- Post- Implant. Loss ([7]; Mean, 1000 mg/kg bw/day): 0.9
- Pre- Implant. Loss ([7]; Mean, 1000 mg/kg bw/day): 1.1
- Resorptions Early ([7]; Mean, 1000 mg/kg bw/day): 0.9
- Resorptions Late ([7]; Mean, 1000 mg/kg bw/day): 0.0
- Dead Fetuses ([7]; Total, 125 mg/kg bw/day): 0
- Fetuses, Sex F ([7]; Total, 125 mg/kg bw/day): 170
- Fetuses, Sex M ([7]; Total, 125 mg/kg bw/day): 177
- Implant. Sites ([7]; Total, 125 mg/kg bw/day): 364
- Post- Implant. Loss ([7]; Total, 125 mg/kg bw/day): 17
- Pre- Implant. Loss ([7]; Total, 125 mg/kg bw/day): 20
- Resorptions Early ([7]; Total, 125 mg/kg bw/day): 17
- Resorptions Late ([7]; Total, 125 mg/kg bw/day): 0
- Corpora Lutea ([7]; Total, 500 mg/kg bw/day): 415
- Dead Fetuses ([7]; Total, 500 mg/kg bw/day): 0
- Fetuses, Sex F ([7]; Total, 500 mg/kg bw/day): 185
- Fetuses, Sex M ([7]; Total, 500 mg/kg bw/day): 179
- Implant. Sites ([7]; Total, 500 mg/kg bw/day): 384
- Post- Implant. Loss ([7]; Total, 500 mg/kg bw/day): 20
- Pre- Implant. Loss ([7]; Total, 500 mg/kg bw/day): 31
- Resorptions Early ([7]; Total, 500 mg/kg bw/day): 19
- Resorptions Late ([7]; Total, 500 mg/kg bw/day): 1
- Corpora Lutea ([7]; Total, 1000 mg/kg bw/day): 372
- Dead Fetuses ([7]; Total, 1000 mg/kg bw/day): 0
- Fetuses, Sex F ([7]; Total, 1000 mg/kg bw/day): 162
- Fetuses, Sex M ([7]; Total, 1000 mg/kg bw/day): 165
- Implant. Sites ([7]; Total, 1000 mg/kg bw/day): 347
- Post- Implant. Loss ([7]; Total, 1000 mg/kg bw/day): 20
- Pre- Implant. Loss ([7]; Total, 1000 mg/kg bw/day): 25
- Resorptions Early ([7]; Total, 1000 mg/kg bw/day): 20
- Resorptions Late ([7]; Total, 1000 mg/kg bw/day): 0
- NOAEL for both maternal toxicity and embryo/fetal development ([7]; oral gavage, gestation days 6-20): NOAEL for both maternal toxicity and embryo/fetal development = 1000 mg/kg bw/day
- MTD ([8]; 10, 30, 100 mg/kg bw/day food ad-mix, male & female): > 100 mg/kg bw/day
- Findings ([8]; up to 100 mg/kg bw/day): No test-article related findings
- inhibition at 10 µM (CYP1A2): 18%
